Laboratory results from ChEMBL document CHEMBL2417427, “High analgesic and anti-inflammatory in vivo activities of six new hybrids NSAIAs tetrahydropyran derivatives” (Bioorg Med Chem, 2013).
The source made the active and inactive calls. The rule behind the calls is not given here.

Key:
[1] = tested on: Mus musculus; experiment: Antinociceptive activity in po dosed Albino-Swiss mouse assessed as acetic acid-induced abdominal writhing compound administered 30 mins prior challenge measured over 30 mins post acetic acid challenge; assay type: functional; settings: Abdomen
In short: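 Mice were dosed orally at 1, 5 and 10 mg/kg as a suspension in 5% ethyl acetate vehicle (5 mL/kg). Acetic acid 1.2% (v/v) was then given ip, and writhes (abdominal contraction, body stretching, hind-limb extension) were counted for 30 min from injection. n = 6 per group. ED50 (µmol/kg) was obtained by sigmoidal dose-response nonlinear regression.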

[2] = Acute toxicity in po dosed Albino-Swiss mouse assessed as hyperventilation administered as single dose measured after 5 hrs until day 14; assay type: organism-based; settings: in vivo
In short: (§1)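 Oral single dose given as a suspension in 5% ethyl acetate (5 mL/kg), in increasing doses up to 2000 mg/kg, following WHO and OECD guidelines. Animals were observed from 5 h after dosing, then daily until day 14, for disorientation, hyperactivity, piloerection and hyperventilation. LD50 was fitted by nonlinear regression of percent deaths versus dose. n = 6 per group.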

[3] = Acute toxicity in po dosed Albino-Swiss mouse assessed as piloerection administered as single dose measured after 5 hrs until day 14; assay type: organism-based; settings: in vivo; in short: as §1
[4] = Acute toxicity in po dosed Albino-Swiss mouse assessed as hyperactivity administered as single dose measured after 5 hrs until day 14; assay type: organism-based; settings: in vivo; in short: as §1
[5] = Acute toxicity in po dosed Albino-Swiss mouse assessed as disorientation administered as single dose measured after 5 hrs until day 14; assay type: organism-based; settings: in vivo; in short: as §1
[6] = tested on: Mus musculus; experiment: Toxicity in Albino-Swiss mouse assessed as forced motor activity at 10 mg/kg, po measured after 60 mins by rota-rod test; assay type: organism-based; design: dose 10 mg/kg, route oral; settings: in vivo, 1 h
In short: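 Mice, 6 per group, trained twice the day before to stay 5 min on a rotating roller at 10 rev/min. Next day given 10 mg/kg p.o. (suspension in 5% ethyl acetate, 5 mL/kg) or vehicle, then placed on the roller 60 min later for 5 min. Read-out was number of falls; mean ± SD, ANOVA with Bonferroni.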

[7] = tested on: Mus musculus; experiment: Toxicity in Albino-Swiss mouse assessed as spontaneous locomotor activity at 10 mg/kg, po measured after 60 mins by open-field test; assay type: organism-based; design: dose 10 mg/kg, route oral; settings: in vivo, 1 h
In short: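 Oral dosing at 10 mg/kg (5% ethyl acetate suspension, 5 mL/kg) or vehicle, 6 mice per group. At 60 min each mouse was placed alone in a chamber with the floor divided into 50 squares of 5 × 5 cm. Squares walked during 5 min were counted; mean ± SD, ANOVA with Bonferroni.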

[8] = tested on: Mus musculus; experiment: Antinociceptive activity in Albino-Swiss mouse assessed as increase in thermal-stimulus induced tail flick latency at 10 mg/kg, po measured over 20 to 120 mins; assay type: functional, organism-based; design: dose 10 mg/kg
In short: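 Mice, 6 per group, dosed orally at 10 mg/kg as a suspension in 5% ethyl acetate vehicle (5 mL/kg). Light intensity set so baseline latency fell at 4–6 s; animals outside this range were excluded. Two pre-dose latencies averaged as baseline, then six readings at 20-min intervals. Reported as percentage increase over baseline per time point, or as AUC (trapezoid rule) over 20–120 min.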

[9] = tested on: Mus musculus; experiment: Ratio of diclofenac ED50 to compound ED50 for antinociceptive activity in po dosed Albino-Swiss mouse assessed as acetic acid-induced abdominal writhing compound administered 30 mins prior challenge measured over 30 mins post acetic acid challenge; assay type: functional, Abdomen

Compound	ED50 [1]	LD50 at 5 h [2]	LD50 at 5 h [3]	LD50 at 5 h [4]	LD50 at 5 h [5]	Activity [6]	Activity [7]	Activity [8]	Ratio ED50 [9]
O=C(O)Cc1ccccc1Nc1c(Cl)cccc1Cl [DICLOFENAC POTASSIUM]	32.5 µmol/kg	–	–	–	–	–	–	–	–
CC(=O)Oc1ccccc1C(=O)O [ASPIRIN]	44.2 µmol/kg	–	–	–	–	–	–	–	–
CC(C)Cc1ccc(C(C)C(=O)O)cc1 (stereo unspecified) [IBUPROFEN]	60.3 µmol/kg	–	–	–	–	–	–	–	–
CC(C(=O)OC[C@@H]1C[C@H](Cl)C[C@H](c2cccc3ccccc23)O1)c1cccc(C(=O)c2ccccc2)c1 (mixture of isomers)	14 µmol/kg	> 2000 mg/kg	> 2000 mg/kg	> 2000 mg/kg	> 2000 mg/kg	Non-toxic	Non-toxic	Active	–
COc1ccc2c(c1)c(CC(=O)OC[C@@H]1C[C@H](Cl)C[C@H](c3cccc4ccccc34)O1)c(C)n2C(=O)c1ccc(Cl)cc1 (racemic)	13.8 µmol/kg	> 2000 mg/kg	> 2000 mg/kg	> 2000 mg/kg	> 2000 mg/kg	Non-toxic	Non-toxic	Active	–
COc1ccc2cc(C(C)C(=O)OC[C@@H]3C[C@H](Cl)C[C@H](c4cccc5ccccc45)O3)ccc2c1 (mixture of isomers)	4.6 µmol/kg	> 2000 mg/kg	> 2000 mg/kg	> 2000 mg/kg	> 2000 mg/kg	Non-toxic	Non-toxic	Active	–
COc1ccc2cc([C@H](C)C(=O)O)ccc2c1 [NAPROXEN]	21.8 µmol/kg	–	–	–	–	–	–	–	–
O=C(Cc1ccccc1Nc1c(Cl)cccc1Cl)OC[C@@H]1C[C@H](Cl)C[C@H](c2cccc3ccccc23)O1 (racemic)	3.17 µmol/kg	> 2000 mg/kg	> 2000 mg/kg	> 2000 mg/kg	> 2000 mg/kg	Non-toxic	Non-toxic	Active	>10
CC(=O)Oc1ccccc1C(=O)OC[C@@H]1C[C@H](Cl)C[C@H](c2cccc3ccccc23)O1 (racemic)	20.4 µmol/kg	> 2000 mg/kg	> 2000 mg/kg	> 2000 mg/kg	> 2000 mg/kg	Non-toxic	Non-toxic	Active	–
OC[C@@H]1C[C@H](Cl)C[C@H](c2cccc3ccccc23)O1 (racemic)	28 µmol/kg	–	–	–	–	–	–	–	–
CC(C(=O)O)c1cccc(C(=O)c2ccccc2)c1 (stereo unspecified) [KETOPROFEN]	46.6 µmol/kg	–	–	–	–	–	–	–	–
CC(C)Cc1ccc(C(C)C(=O)OC[C@@H]2C[C@H](Cl)C[C@H](c3cccc4ccccc34)O2)cc1 (mixture of isomers)	10.3 µmol/kg	> 2000 mg/kg	> 2000 mg/kg	> 2000 mg/kg	> 2000 mg/kg	Non-toxic	Non-toxic	Active	–
COc1ccc2c(c1)c(CC(=O)O)c(C)n2C(=O)c1ccc(Cl)cc1 [INDOMETHACIN]	72.6 µmol/kg	–	–	–	–	–	–	–	–
